Converted amounts (≈) assume the structure as drawn.
What was measured:
[1] = target: Bovine serum albumin (BSA)-glucose model (Bos taurus, UniProt P02769); assay: In vitro anti-glycation assay, BSA-glucose model; type: biochemical; conditions: for inhibition at 100 ppm / inhibition at 200 ppm / inhibition at 400 ppm / inhibition at 600 ppm / inhibition at 800 ppm / inhibition at 1000 ppm: read-out: % age antiglycation inhibition
How it was run: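 Glycation is read by measuring the fluorescence of glycated products on a spectrofluorometer.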

α-amylase = assay: α-Amylase inhibition assay; type: biochemical; conditions: for IC50: read-out: IC50 ± SEM, α-amylase inhibition
[2] = DPPH radical scavenging assay; conditions: for IC50: read-out: IC50 (mM ± SEM), DPPH scavenged by 50%
How it was run: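 Radical scavenging of DPPH by the test compound, with ascorbic acid as the reference.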

glycation [3] = conditions: cited from earlier work
glycation [4] = conditions: read-out: IC50, antiglycation; cited from earlier work

Chain of Bovine serum albumin (BSA)-glucose model (P02769 25-607): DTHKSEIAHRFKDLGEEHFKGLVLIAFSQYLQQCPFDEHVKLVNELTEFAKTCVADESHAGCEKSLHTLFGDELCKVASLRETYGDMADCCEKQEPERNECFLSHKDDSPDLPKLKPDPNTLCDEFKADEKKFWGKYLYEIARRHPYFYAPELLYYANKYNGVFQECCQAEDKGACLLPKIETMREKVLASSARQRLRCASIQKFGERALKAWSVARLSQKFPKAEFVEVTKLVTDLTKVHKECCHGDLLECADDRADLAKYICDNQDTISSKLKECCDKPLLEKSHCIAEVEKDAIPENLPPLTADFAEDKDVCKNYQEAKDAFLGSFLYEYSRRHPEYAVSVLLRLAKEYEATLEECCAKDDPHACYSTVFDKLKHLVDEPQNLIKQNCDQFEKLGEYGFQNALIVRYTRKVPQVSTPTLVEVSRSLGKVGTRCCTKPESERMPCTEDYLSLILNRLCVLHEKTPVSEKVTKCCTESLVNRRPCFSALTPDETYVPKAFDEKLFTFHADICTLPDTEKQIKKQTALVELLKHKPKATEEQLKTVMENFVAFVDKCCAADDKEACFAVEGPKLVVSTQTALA

| inhibition at 100 ppm [1] | inhibition at 200 ppm [1] | inhibition at 400 ppm [1] | inhibition at 600 ppm [1] | inhibition at 800 ppm [1] | inhibition at 1000 ppm [1] | % age α-amylase inhibition (α-amylase; 1 μM) | % age α-amylase inhibition (α-amylase; 5 μM) | % age α-amylase inhibition (α-amylase; 10 μM) | IC50 (α-amylase) | IC50 [2] | SMILES | % age antioxidant potential ([2]; 3 mM) | % age antioxidant potential ([2]; 6 mM) | % age antioxidant potential ([2]; 9 mM) | % age antioxidant potential ([2]; 12 mM) | % age antioxidant potential ([2]; 15 mM) | further results |
| --- | --- | --- | --- | --- | --- | --- | --- | --- | --- | --- | --- | --- | --- | --- | --- | --- | --- |
| 76.8% | 78.8% | 82.5% | 84% | 86.1% | 88.8% | 42.76% | 52.79% | 63.94% | 6.66 ± 0.13 µM |  | Fc1ccc(-c2csc(NN=Cc3ccc[nH]3)n2)cc1 [3m, 2-(2-((1H-Pyrrol-2-yl)methylene)hydrazinyl)-4-(4-fluorophenyl)thiazole] | 0.00% | 0.00% | 0.00% | 15.13% | 31.05% | percentage antioxidant potential ([2]; at tested concentrations, IC50 not calculated): less than 50% |
| 79.3% | 81% | 82.1% | 83% | 85.8% | 87.8% | 51.64% | 64.48% | 71.83% | 5.77 ± 0.05 µM | 13.86 ± 0.04 mM | Fc1ccc(-c2csc(NN=Cc3cccs3)n2)cc1 [3n, 4-(4-Fluorophenyl)-2-(2-(thiophen-2-ylmethylene)hydrazinyl)thiazole] | 0.00% | 12.72% | 30.39% | 45.47% | 59.36% |  |
| 83.7% | 84.2% | 85.5% | 86.4% | 88.2% | 89.5% | 33.07% | 43.03% | 57.18% | 7.69 ± 0.18 µM | 18 ± 0.27 mM | CSc1ccccc1C=NNc1nc(-c2ccc(F)cc2)cs1 [3o, 4-(4-Fluorophenyl)-2-(2-(2-(methylthio)benzylidene)hydrazinyl)thiazole] | 0.00% | 7.68% | 18.22% | 30.15% | 53.73% |  |
|  |  |  |  |  |  |  |  |  |  |  | N=C(N)NN [amino guanidine, reference compound] |  |  |  |  |  | % age antiglycation inhibition ([1]; 100 ppm): 85.190%; % age antiglycation inhibition ([1]; 200 ppm): 86.141%; % age antiglycation inhibition ([1]; 400 ppm): 87.143%; % age antiglycation inhibition ([1]; 600 ppm): 88.011%; % age antiglycation inhibition ([1]; 800 ppm): 88.866%; % age antiglycation inhibition ([1]; 1000 ppm): 89.657%; IC50, antiglycation (glycation [3]): 394 ± 1 µg/mL (≈ 5.32 mM); IC50 (glycation [4]): 25.5 ± 0.337 µM |

Source: paper PMC10061536 (ACS Omega, 2023)
